Source: publication PMC6474797 (ACS chemical biology, 2019)

Experiments:
[1] = Critical aggregation concentration; assay type: physicochemical
Outline: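 Colloids were formulated in PBS with 0.01% UP80 and 10 μM of a cholesteryl BODIPY FRET pair (FL C12 donor, 542/563 C11 acceptor; 0.875:0.125) added to the drug stock. They were diluted 10-fold into PBS or serum media and read by fluorescence (excitation 490 nm, acceptor emission 575 nm). Dye-free comparison was by DLS scattering intensity (830 nm laser, 158° detector).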

[2] = with PLAC–PEG polymer, compared with PPD colloids; cited from earlier work

Structure (SMILES) | measured CAC with or without BODIPY dyes ([1]; PBS, fluorescence versus light scattering methods) | critical aggregation concentration (CAC) ([1]; protein-free media, light scattering (Figure S3)) | critical aggregation concentration (CAC) ([1]; serum-containing media, colloids with 10 μM BODIPY FRET pair, 0.01% UP80, diluted 10-fold, fluorescence intensity) | drug loading [2]
C[C@]12CC[C@@H]3c4ccc(O)cc4C[C@@H](CCCCCCCCC[S+]([O-])CCCC(F)(F)C(F)(F)F)[C@H]3[C@@H]1CC[C@@H]2O (stereo partly shown) [fulvestrant] | no difference | low micromolar | increased with serum content | –
CC(=O)O[C@@]12CO[C@@H]1C[C@H](O)[C@@]1(C)C(=O)[C@H](O)C3=C(C)[C@@H](OC(=O)[C@H](O)[C@@H](NC(=O)OC(C)(C)C)c4ccccc4)C[C@@](O)([C@@H](OC(=O)c4ccccc4)[C@H]21)C3(C)C [docetaxel] | – | – | – | significantly lower drug loading
